One test concerns MCF7. Put plainly: Cytotoxicity against human MCF7 cells by MTT assay. Format: functional, cell-based. A digest of the protocol: (§1)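 MTT assay following Mosmann's method. Each IC50 was derived from four individual observations for each cell line.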
In general terms: Tetrazolium dyes change colour on reduction, which living cells bring about.

In a further test the test system is A549. Put plainly: Cytotoxicity against human A549 cells by MTT assay. Type of test: functional, cell-based. A digest of the protocol:
(§2)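 MTT read-out following Mosmann's method; IC50 for each cell line derived from four individual observations.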

Test [1] can be described thus: Cytotoxicity against human MDA231 cells by MTT assay. Format: functional, cell-based. The following applies: MDA-MB-231. A digest of the protocol:
as §2

In the next test the test system is HeLa. Put plainly: Cytotoxicity against human HeLa cells by MTT assay. Type of test: functional, cell-based. The method, boiled down:
as §2

A short description of test [2]: Cytotoxicity against mouse Neuro2a cells by MTT assay. Type of test: functional, cell-based. The conditions noted are these: N2a. A digest of the protocol:
as §1

Test [3] has as its system Staphylococcus aureus. Put plainly: Antimicrobial activity against Staphylococcus aureus MLS16 MTCC 96 by microtiter broth dilution method. The following applies: MLS16 MTCC 2940, in the assay text read “MTCC 2940” for “MTCC 96”. Type of test: functional. A digest of the protocol:
(§3)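 MIC determined by microtiter broth dilution, with neomycin as the reference control; each organism's value derived from four individual observations.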

For test [4], the system named is Staphylococcus aureus. Put plainly: Antimicrobial activity against Staphylococcus aureus MTCC 96 by microtiter broth dilution method. Type of test: functional. The method, boiled down:
as §3
(In broth dilution the organism is exposed to a series of concentrations in liquid medium.)

For a further test, the system named is Pseudomonas aeruginosa. Put plainly: Antimicrobial activity against Pseudomonas aeruginosa MTCC 2453 by microtiter broth dilution method. Format: functional. A digest of the protocol:
as §3

The subject of a further test is Bacillus subtilis. Put plainly: Antimicrobial activity against Bacillus subtilis MTCC 121 by microtiter broth dilution method. Type of test: functional. The method, boiled down: as §3
The next test deals with Escherichia coli. Put plainly: Antimicrobial activity against Escherichia coli MTCC 739 by microtiter broth dilution method. Type of test: functional. The method, boiled down:
as §3

Another test deals with Raoultella planticola. Put plainly: Antimicrobial activity against Klebsiella planticola MTCC 530 by microtiter broth dilution method. Format: functional. A digest of the protocol: as §3

Values after ≈ are worked out from the molar mass of the structure shown.

As a reminder, the IC50 is the concentration that gives 50% inhibition. Read a high IC50 as weaker potency in that assay. Broadly, the MIC is the least concentration at which growth counts as inhibited. Higher therefore signals a less susceptible organism.

As for `CC1=C[C@@]2(O)C(=O)[C@@H](C)C[C@@H]3[C@H](CC[C@](C)(O)/C=C/2[C@@H]1O)C3(C)C` [MULTIFIDENOL], the IC50 with MCF7 came out at 8.57 µM; with A549, 12.5 µM; in test [1] it was 5.39 µM; with HeLa it was 7.56 µM; in [2], 5.6 µM. Moreover, the minimal inhibitory concentration (MIC) in the test with Staphylococcus aureus [3] and in the test on Staphylococcus aureus [4] was 4.68 µg/mL (≈ 14 µM) in each case.

`COc1cccc2c1C(=O)c1c(O)c3c(c(O)c1C2=O)C[C@@](O)(C(=O)CO)C[C@@H]3O[C@H]1C[C@H](N)[C@H](O)[C@H](C)O1` [DOXORUBICIN]: the concentration for half-maximal inhibition (IC50) (in [1]; in the test with HeLa) was less than 1 µM each time.

Turning to `C[C@H]1C[C@@H]2[C@H](CC[C@](C)(O)/C=C3\[C@H](O)[C@@H](C)C[C@@]3(O)C1=O)C2(C)C` [MULTIFIDANOL], the MIC in the test on Pseudomonas aeruginosa was 9.37 µg/mL (≈ 27.8 µM); against Bacillus subtilis, 4.68 µg/mL (≈ 13.9 µM); in the test with Escherichia coli, 4.68 µg/mL (≈ 13.9 µM); in the test on Raoultella planticola, 9.37 µg/mL (≈ 27.8 µM); against Staphylococcus aureus [3], 18.8 µg/mL (≈ 55.7 µM); in the test on Staphylococcus aureus [4] it was 18.8 µg/mL (≈ 55.7 µM). The IC50 in the test on MCF7 turned out to be 6.39 µM; in the test with A549 it was 6.27 µM; in test [1], 7.04 µM; in the test on HeLa, 15.4 µM; in [2], 6.35 µM.

(Values after ChEMBL document CHEMBL1909579, “New bioactive macrocyclic diterpenoids from Jatropha multifida” (Bioorg Med Chem Lett, 2011).)
